Compound activity from PubChem BioAssay.
SIRT5 block: sirtuin-5 (human) deacylase inhibition | Q9NXA8 | Purified SirT5, succinyl-peptide AMC, trypsin-coupled fluorescence | inhibition, % at 15 µM | hit rate 1.1% among 330,000 | AID 652115; in the data active means inhibition above about 15%; inconclusive means no clear call, values can overlap the other calls
E-selectin induc: E-selectin induction on HUVECs | P16581 | HUVEC E-selectin immunofluorescence imaging; normalized: neutral wells 0, TNF-alpha wells 100 | activation, % at 7.58 µM | hit rate 0.37% among 260,000;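 active means mean E-selectin-positive cell signal at least 10% of the positive control, reached in at least 60% of replicates, without over 20% cell loss; inconclusive means no rule given, readout overlaps actives, possibly toxicity-flagged; inactive means the rest, including those meeting only one limit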
Target sequence (P16581 whole entry, looked up): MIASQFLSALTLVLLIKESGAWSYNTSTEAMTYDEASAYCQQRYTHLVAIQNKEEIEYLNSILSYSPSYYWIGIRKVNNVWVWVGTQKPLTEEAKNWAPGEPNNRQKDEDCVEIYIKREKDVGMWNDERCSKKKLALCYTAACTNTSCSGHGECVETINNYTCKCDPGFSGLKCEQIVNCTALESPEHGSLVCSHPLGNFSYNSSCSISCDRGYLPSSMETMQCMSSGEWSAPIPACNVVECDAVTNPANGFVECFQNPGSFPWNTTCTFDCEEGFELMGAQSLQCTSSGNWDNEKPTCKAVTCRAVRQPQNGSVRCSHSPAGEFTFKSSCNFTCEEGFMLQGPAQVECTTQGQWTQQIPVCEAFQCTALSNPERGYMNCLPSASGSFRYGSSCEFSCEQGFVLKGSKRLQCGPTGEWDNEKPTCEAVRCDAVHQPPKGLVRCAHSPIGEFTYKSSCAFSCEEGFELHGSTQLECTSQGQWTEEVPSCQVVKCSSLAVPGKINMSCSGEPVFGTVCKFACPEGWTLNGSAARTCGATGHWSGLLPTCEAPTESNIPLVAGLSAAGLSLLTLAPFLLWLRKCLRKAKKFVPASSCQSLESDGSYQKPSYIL
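Assay system: HUVEC, human umbilical vein endothelial cells / Amount: 3,000 HUVEC/well / Controls: TNF-alpha positive control, DMSO neutral control / Compound dosing: single concentration / Medium: EGM-2 over gelatin coat / Evaluation: percent E-selectin-positive cells / Signal: immunofluorescence imaging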
PglD DTNB: inhibitors of Campylobacter jejuni PglD acetyltransferase; purified PglD enzyme, DTNB colorimetric CoA detection; inhibition, % at 12.5 µM; hit rate 0.098% among 360,000; AID 602405; in the data active means inhibition above about 16%, passing the limit was not always enough; inconclusive means no clear call, values can overlap the other calls
ERAP1 HTS inh: blocks human ERAP1 aminopeptidase activity; Q9NZ08; recombinant ERAP1, Leu-AMC fluorescence, 60 min; inhibition, % at 10.7 µM; hit rate 0.15% among 340,000; AID 652197;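 active means mean replicate inhibition of at least 30%, or all replicates individually reaching that 30% level; inactive means mean below 30% and not every replicate reaching it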;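 further: 0% = neutral control wells and 100% = L-leucinethiol positive control wells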
DENV2 CPE rescue: DENV2-induced cell death inhibition; DENV2-infected cells, cytopathic effect rescue, plate reader; CPE inhibition, % at 9.99 µM; hit rate 1.7% among 350,000; in the data active means CPE inhibition above about 20%, passing the limit was not always enough; inconclusive means no clear call, values can overlap the other calls; tested in BHK-21 cells;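 further: 0% = median of neutral control wells and 100% = median of positive control wells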
The depositor's hits bear a star; ? = inconclusive; . = no result shown. A selection: hits, their analogues and other compounds. The true share with any hit is near 2.5%.

SMILES	SIRT5 block	E-selectin induc	PglD DTNB	ERAP1 HTS inh	DENV2 CPE rescue
CNC(=O)c1cc(-c2ccc(Cl)cc2)n(-c2ccccc2)n1	0	.	-3	-4	-3
Cc1ccccc1C[n+]1cccc2ccccc21	1	0	0	-6	31*
C[C@@H]1CCCCO[C@@H](CN(C)C(=O)Cc2ccccc2)[C@@H](C)CN([C@H](C)CO)C(=O)c2cc(NS(=O)(=O)c3cn(C)cn3)ccc2O1	0	0	3	-1	-1
O=C1c2cccc([N+](=O)[O-])c2C(=O)N1c1cccnc1	20*	.	.	-4	.
O=C(c1ccccn1)c1ccc2ccccc2n1	0	1	-4	-1	-2
COc1cccc(-c2ccc([C@@H]3[C@@H](CO)N4CCCCN(S(=O)(=O)c5cn(C)cn5)C[C@H]34)cc2)c1	10	1	0	3	73*
COc1ccc(S(=O)(=O)N(C)C[C@H]2OCCCC[C@@H](C)Oc3ccc(NS(=O)(=O)c4ccc(Cl)cc4)cc3C(=O)N([C@H](C)CO)C[C@H]2C)cc1	23*	0	.	2	-7
CN(C)/C=C/c1oc2ccc(O)cc2c1[N+](=O)[O-]	24*	.	.	9	3
CCC(=O)N1[C@H](CN(CC)C(C)=O)[C@@H](c2ccc(-c3ccccc3)cc2)[C@@H]1CO	.	-1	0	.	.
C[C@H]1CCCCO[C@H](CN(C)C(=O)CCCN(C)C)[C@@H](C)CN([C@@H](C)CO)C(=O)c2cc(NC(=O)Nc3cccc4ccccc34)ccc2O1	0	0	1	1	16
O=C(N[C@H]1CC[C@@H](CCNC(=O)c2ccccc2F)O[C@@H]1CO)c1ccc2c(c1)OCO2	-2	0	-1	-3	-5
CCOc1ccc(S(=O)(=O)N2CCOCC2)cc1NC(=O)c1ccccc1F	1	0	-5	1	0
CCc1ccccc1NC(=O)CSc1n[nH]c(-c2cccnc2)n1	-3	0	.	-4	-3
O=C(Nc1ccc2c(c1)OCO2)N[C@@H]1CC[C@H](CCNC(=O)C2CCC2)O[C@@H]1CO	-3	-1	-3	-2	32*
COC(=O)C1=C(C)N(Cc2ccccc2C(F)(F)F)C(=NCc2ccc(OC)cc2)NC1c1ccc(Cl)cc1 (stereo unspecified)	13	0	.	2	-3
CN(C)CC(=O)N[C@@H]1C[C@@H]2O[C@@H](CO)CC[C@@H]2O[C@@H]1CCc1ccc(C2=CCCCC2)cc1	-6	.	.	8	2
COc1cccc(/C=C2\SC(=S)N(CCCC(=O)N3CCCCC3)C2=O)c1	-1	0	2	0	27*
COc1ccc(CCNC(=O)Cc2nn(C)c(=O)c3ccccc23)cc1OC	.	.	4	.	.
CCOc1ccc(C(C)=O)cc1COC(=O)CNC(=O)C12CC3CC(CC(C3)C1)C2	0	1	6	-2	-1
Cc1noc(C)c1NC(=O)N(C)C[C@@H]1OCCCC[C@@H](C)Oc2ccc(NC(=O)Nc3cccc4ccccc34)cc2C(=O)N([C@@H](C)CO)C[C@@H]1C	.	.	.	-2	38*
COc1cc(/C=C/c2cccc[n+]2C)ccc1OCC(=O)Nc1cccc(Cl)c1	-1	3	6	14	25*
O=C(C[C@H]1CC[C@H](NC(=O)C2CCC2)[C@H](CO)O1)NCc1ccccc1Cl	25*	0	1	0	0
O=C(c1cccc(F)c1)N1CCCCN2[C@H](CO)[C@H](c3ccc(-c4ccccc4)cc3)[C@H]2C1	-2	0	-2	1	41*
CN(CC(=O)Nc1ccccc1Cl)C(=O)c1ccccc1Sc1ccccc1C#N	4	-2	4	-1	1
O=C(CC1CC1)N1CC2(C1)[C@@H](c1ccccc1)[C@@H](CO)N2S(=O)(=O)Cc1ccccc1	-1	0	.	1	4
O=C(c1cccc(F)c1)N1CC2(C1)[C@@H](c1ccccc1)[C@@H](CO)N2C(=O)C1CCCC1	-15	0	.	0	78*
CCCCOC(=O)n1ccc(C(=O)Nc2ccccc2OC)n1	.	.	-1	.	.
